The subject of data set [1] is Mus musculus. Description: Postural effect on caudectomized Swiss albino mouse assessed as time duration of asymmetric posture at 50.8 mg/kg, ip. Conditions: route intraperitoneal. In kind it is functional. An outline of the steps:
(§1)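 Male Swiss albino Hale-Stoner mice given a right caudectomy by suction. The lesion counted as successful if the mice reacted to apomorphine 4 weeks later. Drug was given ip in 0.9% saline, up to 0.348 mmol/kg, to randomised groups of six, with 5-6 days before reuse. Onset and duration of asymmetric posture are reported as mean ± SE from six animals.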

Data set [2] has as its system Mus musculus. Description: Reversal of reserpine-induced catalepsy in ip dosed Swiss albino (CD1) mouse. Type of data set: functional. In outline:
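Male Swiss albino CD1 mice, 5 weeks old, got reserpine 5 mg/kg ip, then α-MTM 250 mg/kg ip 17 h later, then the test drug ip 4 h after that. Catalepsy was scored by the rubber-stopper test (time to step off the stopper). At least four doses were used, with ≥8 mice per dose. ED50 was taken from a log-probit plot of percent responders against dose.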

Data set [3] relates to Mus musculus. Description: Postural effect on caudectomized Swiss albino mouse assessed as latency to onset time of asymmetric postural effect at 25.4 mg/kg, ip. In kind it is functional. Conditions: route intraperitoneal. In outline:
(§2)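 Male Swiss albino Hale-Stoner mice with a right caudectomy made by suction. A lesion was accepted if the mouse responded to apomorphine 4 weeks after surgery. Compounds were dissolved in 0.9% saline and injected ip at random into groups of six, with a maximum dose of 0.348 mmol/kg. 18 mice were used per compound, and mice were retested after 5–6 day intervals. Onset and duration of the asymmetric posture are reported as mean ± SE from six animals.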

The test system of data set [4] is Mus musculus. The data set can be described thus: Postural effect on caudectomized Swiss albino mouse assessed as latency to onset time of asymmetric postural effect at 50.8 mg/kg, ip. Type of data set: functional. The settings on record: route intraperitoneal. An outline of the steps:
as §2

Data set [5] has as its system Mus musculus. Description: Postural effect on caudectomized Swiss albino mouse assessed as time duration of asymmetric posture at 25.4 mg/kg, ip. In kind it is functional. The settings on record: route intraperitoneal. An outline of the steps: as §2
Data set [6] deals with Mus musculus. The data set can be described thus: Postural effect on caudectomized Swiss albino mouse assessed as time duration of asymmetric posture at 47.6 mg/kg, ip. In kind it is functional. The settings on record: route intraperitoneal. An outline of the steps:
as §2

The test system of data set [7] is Mus musculus. The data set can be described thus: Postural effect on caudectomized Swiss albino mouse assessed as time duration of asymmetric posture at 23.8 mg/kg, ip. Type of data set: functional. Conditions: route intraperitoneal. In outline: as §2
Data set [8] deals with Mus musculus. The data set can be described thus: Postural effect on caudectomized Swiss albino mouse assessed as time duration of asymmetric posture at 71.5 mg/kg, ip. In kind it is functional. Conditions: route intraperitoneal. An outline of the steps:
as §1

Data set [9] relates to Mus musculus. Description: Postural effect on caudectomized Swiss albino mouse assessed as latency to onset time of asymmetric postural effect at 23.8 mg/kg, ip. Type of data set: functional. The settings on record: route intraperitoneal. In outline: as §2
Data set [10] has as its system Mus musculus. Description: Postural effect on caudectomized Swiss albino mouse assessed as latency to onset time of asymmetric postural effect at 47.6 mg/kg, ip. In kind it is functional. Conditions: route intraperitoneal. In outline: as §2
Data set [11] concerns Mus musculus. Description: Postural effect on caudectomized Swiss albino mouse assessed as latency to onset time of asymmetric postural effect at 71.5 mg/kg, ip. Type of data set: functional. Conditions: route intraperitoneal. An outline of the steps:
as §2

The subject of data set [12] is Mus musculus. Description: Ratio of apomorphine ED50 to compound ED50 for reversal of reserpine-induced catalepsy in ip dosed Swiss albino (CD1) mouse. In kind it is functional.
The subject of data set [13] is Mus musculus. Description: Postural effect on caudectomized Swiss albino mouse assessed as time duration of asymmetric posture at 41 mg/kg, ip. Type of data set: functional. Conditions: route intraperitoneal. In outline:
as §2

The test system of data set [14] is Mus musculus. The data set can be described thus: Postural effect on caudectomized Swiss albino mouse assessed as latency to onset time of asymmetric postural effect at 41 mg/kg, ip. In kind it is functional. Conditions: route intraperitoneal. In outline: as §2
The subject of data set [15] is Mus musculus. The data set can be described thus: Postural effect on caudectomized Swiss albino mouse assessed as time duration of asymmetric posture at 27.3 mg/kg, ip. Type of data set: functional. Conditions: route intraperitoneal. In outline: as §2
The test system of data set [16] is Mus musculus. The data set can be described thus: Toxicity in caudectomized Swiss albino mouse at 54.6 mg/kg, ip. Also on record: dose 54.6 mg/kg, route intraperitoneal. Type of data set: organism-based. Conditions: in vivo.
Data set [17] has as its system Mus musculus. The data set can be described thus: Postural effect on caudectomized Swiss albino mouse assessed as latency to onset time of asymmetric postural effect at 27.3 mg/kg, ip. Type of data set: functional. Conditions: route intraperitoneal. In outline: as §2
Data set [18] relates to Mus musculus. The data set can be described thus: Postural effect on caudectomized Swiss albino mouse assessed as time duration of asymmetric posture at 29.9 mg/kg, ip. In kind it is functional. Conditions: route intraperitoneal. In outline: as §2
In data set [19] the test system is Mus musculus. The data set can be described thus: Postural effect on caudectomized Swiss albino mouse assessed as latency to onset time of asymmetric postural effect at 59.8 mg/kg, ip. In kind it is functional. The settings on record: route intraperitoneal. In outline: as §2
Data set [20] relates to Mus musculus. The data set can be described thus: Postural effect on caudectomized Swiss albino mouse assessed as time duration of asymmetric posture at 59.8 mg/kg, ip. The settings on record: route intraperitoneal. Type of data set: functional. An outline of the steps: as §1
The subject of data set [21] is Mus musculus. Description: Postural effect on caudectomized Swiss albino mouse assessed as latency to onset time of asymmetric postural effect at 29.9 mg/kg, ip. Type of data set: functional. The settings on record: route intraperitoneal. In outline:
as §2

Data set [22] relates to Mus musculus. Description: Postural effect on caudectomized Swiss albino mouse assessed as latency to onset time of asymmetric postural effect at 29.2 mg/kg, ip. In kind it is functional. The settings on record: route intraperitoneal. An outline of the steps:
(§3)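 Male Swiss albino Hale-Stoner mice with right caudectomy by suction, used if responsive to apomorphine 4 weeks post-lesion. Compound in 0.9% saline given ip, maximum 0.348 mmol/kg. 18 mice per compound in random groups of six, retested after 5–6 day intervals. Onset latency and duration of asymmetric posture recorded; mean ± SE from six animals.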

Data set [23] has as its system Mus musculus. The data set can be described thus: Postural effect on caudectomized Swiss albino mouse assessed as time duration of asymmetric posture at 29.2 mg/kg, ip. In kind it is functional. The settings on record: route intraperitoneal. An outline of the steps: as §3
Data set [24] concerns Mus musculus. Description: Postural effect on caudectomized Swiss albino mouse assessed as latency to onset time of asymmetric postural effect at 58.4 mg/kg, ip. In kind it is functional. Conditions: route intraperitoneal. In outline:
as §3

For data set [25], the system named is Mus musculus. The data set can be described thus: Postural effect on caudectomized Swiss albino mouse assessed as time duration of asymmetric posture at 58.4 mg/kg, ip. The settings on record: route intraperitoneal. Type of data set: functional. In outline:
as §3

For data set [26], the system named is Mus musculus. The data set can be described thus: Toxicity in caudectomized Swiss albino mouse at 44.6 mg/kg, ip. In kind it is organism-based. Also on record: dose 44.6 mg/kg, route intraperitoneal. The settings on record: in vivo.
Data set [27] has as its system Mus musculus. The data set can be described thus: Postural effect on caudectomized Swiss albino mouse assessed as latency to onset time of asymmetric postural effect at 29.8 mg/kg, ip. Type of data set: functional. The settings on record: route intraperitoneal. In outline:
as §2

The subject of data set [28] is Mus musculus. Description: Postural effect on caudectomized Swiss albino mouse assessed as time duration of asymmetric posture at 29.8 mg/kg, ip. Type of data set: functional. Conditions: route intraperitoneal. An outline of the steps:
as §2

As for `CCCN(CCc1ccc(O)c(O)c1)CC(C)C.Cl`, the Time in the data set on Mus musculus [1] amounted to 39 min; with Mus musculus [3], 2.8 min; with Mus musculus [4], 2.6 min; in the data set on Mus musculus [5] it was 18 min. The 50% effective dose (ED50) (commonly the midpoint of the dose-response relation) in the data set with Mus musculus [2] came out at 7.4 mg/kg.

On to `CCCCN(CC)CCc1ccc(O)c(O)c1.Cl`, for which the Time was determined as 2.5 min in the data set on Mus musculus [6]; 4.2 min with Mus musculus [7]; 19.4 min in the data set on Mus musculus [8]; 2.1 min in the data set on Mus musculus [9]; 2.3 min in the data set with Mus musculus [10]; 5 min in the data set on Mus musculus [11]. Besides, the ED50 with Mus musculus [2] came out at 34 mg/kg.

On to `Br.CCCCN(CCC)C1CCc2cc(O)c(O)cc2C1` (stereo not drawn), for which the “Ratio ED50” value with Mus musculus [12] is 10. Moreover, the 50% effective dose (ED50) in the data set with Mus musculus [2] was determined as 1.3 mg/kg. Also, the Time came to 31.5 min with Mus musculus [13], 2 min in the data set on Mus musculus [14], 17 min in the data set with Mus musculus [15] and 2.8 min in the data set with Mus musculus [17]. Further, in the data set with Mus musculus [16], the Activity result is recorded as “Toxic”.

Take `Br.CCCN(CCC)C1CCc2cc(O)c(O)cc2C1` (stereo not drawn): the Time in the data set on Mus musculus [18] is reported as 17 min; in the data set on Mus musculus [19], 2 min; in the data set on Mus musculus [20] it was 31.5 min; with Mus musculus [21] it was 2.8 min. In addition, in the data set with Mus musculus [2], the ED50 is 1.6 mg/kg.

Turning to `CCCN(CCc1ccccc1)CCc1ccc(O)c(O)c1.Cl`, the ED50 with Mus musculus [2] stood at 7.4 mg/kg. The Time in the data set on Mus musculus [22] was determined as 4.4 min; with Mus musculus [23] it was 19.8 min; in the data set on Mus musculus [24] it was 3.2 min; in the data set on Mus musculus [25] it was 47.4 min.

As to `CCCN(CCc1ccc(O)c(O)c1)CCC1CCCCC1.Cl`, the ED50 in the data set with Mus musculus [2] came out at 18 mg/kg. Further, the Activity entry in the data set on Mus musculus [26] is “Toxic”. Also, the Time was found to be 4.2 min with Mus musculus [27] and 14.1 min with Mus musculus [28].

Source of the values: ChEMBL document CHEMBL3244330, “Structure--activity relationships of n-substituted dopamine and 2-amino-6,7-dihydroxy-1,2,3,4-tetrahydronaphthalene analogues: behavioral effects in lesioned and reserpinized mice” (J Med Chem, 1979).
